Most compounds without a hit are left out; they make up all but 4.3% or so of the library.
MC4R ag barr – human MC4R agonism via beta-arrestin; activation, % at 8.9 µM; U2OS MC4R beta-arrestin complementation, luminescence; percent of melanotan II response, DMSO zero; 360,000 tested, 0.98% active;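 active = activation above a per-plate cutoff, the mean activation of sample wells on that plate plus 3 SD, cut at about 8% in these data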
Target sequence (P32245 whole entry, looked up): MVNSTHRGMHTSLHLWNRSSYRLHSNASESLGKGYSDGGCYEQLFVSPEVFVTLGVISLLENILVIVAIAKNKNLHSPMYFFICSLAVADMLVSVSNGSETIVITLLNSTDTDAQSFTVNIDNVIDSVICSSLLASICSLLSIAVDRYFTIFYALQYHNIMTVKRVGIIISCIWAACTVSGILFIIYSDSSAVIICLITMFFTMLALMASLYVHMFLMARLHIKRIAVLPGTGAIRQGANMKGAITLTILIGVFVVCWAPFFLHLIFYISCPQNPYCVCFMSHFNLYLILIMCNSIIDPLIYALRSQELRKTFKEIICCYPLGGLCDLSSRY
MC4R antagonist – human MC4R antagonism in cAMP assay. P32245. MC4R-expressing cells, MTII-stimulated cAMP, LANCE TR-FRET. inhibition, % at 6.5 µM. 360,000 tested, 0.48% active. AID 540295;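 active = inhibition above its plate's cutoff, the mean of tested wells on that plate plus 3 SD, cut at about 29% in these data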
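Material: human MC4R-expressing U2OS cells. Probe or stimulus: Melanotan II challenge. Dosing: 6.5 µM single dose. Times: 30-min compound, 1-h challenge, 1-h detection, room temperature. Technique: TR-FRET with Eu-cAMP and labeled anti-cAMP, 671 nm. Replication: singlicate.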
m5-HT2A agonist – agonists of mouse serotonin 5-HT2A receptor (HTR2A). activation, % at 7.6 µM. 360,000 tested, 0.66% active. P35363. CHO-K1 mHTR2A beta-arrestin complementation, luminescence; percent of 30 µM serotonin response. AID 624169;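 active = activation above a run cutoff, the mean activation of all tested compounds plus 3 SD, cut at about 14% in these data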
TAAR1 agonist – human TAAR1 agonism; Q96RJ0; CHO RD-HGA16 TAAR1, Fluo-8 calcium fluorescence; vehicle wells 0%, saturating PEA agonist 100%; activation, % at 3 µM; 360,000 tested, 0.99% active;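 active = activation above the mean activation of all test compounds in the run plus 3 SD, cut at about 38% in these data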
Target sequence (Q96RJ0 whole entry, looked up): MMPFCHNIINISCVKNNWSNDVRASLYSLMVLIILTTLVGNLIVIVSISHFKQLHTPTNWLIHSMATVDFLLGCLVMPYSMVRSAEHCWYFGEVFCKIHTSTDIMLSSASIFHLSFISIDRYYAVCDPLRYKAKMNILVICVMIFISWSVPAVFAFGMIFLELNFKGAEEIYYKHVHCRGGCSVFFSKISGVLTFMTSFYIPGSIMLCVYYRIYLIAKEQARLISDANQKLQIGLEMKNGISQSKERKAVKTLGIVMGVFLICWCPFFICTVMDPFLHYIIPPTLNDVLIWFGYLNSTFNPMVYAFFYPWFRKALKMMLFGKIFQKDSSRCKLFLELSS
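Repeats: no replicates (n 1) | Material: CHO-derived RD-HGA16 cells with stable Gα16 and human TAAR1 | Technique: Kinetic Fluo-8 calcium fluorescence | Schedule: 17-24 h seeding, 75 min 37 °C dye, 30 min RT | Evaluation: % activation from peak over basal fluorescence ratio, DMSO-to-PEA scaled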
TAAR1 antagonist – antagonists of human TAAR1; Q96RJ0; CHO RD-HGA16 TAAR1, Fluo-8 calcium fluorescence, antagonist; inhibition, % at 3 µM; 360,000 tested, 1.5% active; AID 624466;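 active = inhibition above a per-plate cutoff, the mean inhibition of test compounds on that plate plus 3 SD, cut at about 49% in these data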
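Assay system: RD-HGA16 CHO cells with stable hTAAR1 and Gα16 / Reagent: EC80 β-phenethylamine stimulus / Doses: 3 µM, single point / Timing: dye loading 75 min at 37 °C, then 30 min room temperature / Measured by: Fluo-8 intracellular calcium dye fluorescence, real-time kinetic reads / Controls: vehicle wells and EC80 agonist wells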
Beta2AR agonist – human beta-2 adrenergic receptor agonism by FAP | P07550 | Am2.2-beta2AR cells, FAP receptor internalization, flow cytometry | response, % (no concentration beside the values) | 340,000 tested, 0.43% active;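 active = response above a set limit, near 3 SD of response in nonfluorescent compounds, cut at about 42% in these data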
Hits are given with their value; – = inactive; · = no result shown.

SMILES	MC4R ag barr	MC4R antagonist	m5-HT2A agonist	TAAR1 agonist	TAAR1 antagonist	Beta2AR agonist
CCOC(=O)c1cc(-c2ccccc2)n(Cc2cc(CC)no2)n1	–	–	–	–	–	–
Cc1cc(Nc2cc(Cl)cc(Cl)c2)cc(=O)n1-c1cc(Cl)cc(Cl)c1	·	·	·	–	–	·
O=C1Oc2ccccc2C(=O)/C1=C/N1CCN(c2ccccc2F)CC1	–	–	–	39	–	–
Cn1cc([C@]2(O)C(=O)Nc3ccc(OC(F)(F)F)cc32)c2ccccc21	·	·	–	41	–	·
COc1ccc(C(C(=O)NC2CCCCC2)N(C(=O)CCl)c2ccc(C)cc2)cc1 (configuration not stated)	18	–	–	–	–	44
O=c1oc(-c2ccccc2)cc(Cl)c1Cl	–	–	–	–	–	50.9
CC1CN(C(=O)c2ccccc2C(=O)c2ncc[nH]2)CC(C)O1 (configuration not stated)	–	–	–	40	–	–
CN(CC(=O)Nc1ccc(Cl)c(C(F)(F)F)c1)C(=O)c1ccc(N2CCOCC2)c([N+](=O)[O-])c1	–	–	–	–	–	–
CCCCC(=O)Nc1ccc2c3c(cccc13)CC2	–	–	–	–	–	45.6
CCOC(=O)N1CCc2c(sc(N)c2C#N)C1	·	·	·	–	–	–
NC(Cc1ccccc1)c1csc(Nc2ccc(C(=O)c3ccccc3)cc2)n1 (configuration not stated)	–	–	–	53.6	–	·
OC(c1cccc(Cl)c1)c1nc(-c2cnc3ccccc3c2)cs1 (configuration not stated)	–	–	–	–	–	·
Cc1c(Br)c([N+](=O)[O-])nn1C(C)C(=O)N1CCc2ccccc2C1 (configuration not stated)	–	–	–	39.9	–	–
Cc1ccc(C(=O)c2c(C)oc3c2C(=O)C(=O)c2ccccc2-3)cc1	–	–	–	·	·	47.0
CC(=O)N1C[C@@H](CO)[C@@H](N(C)C(=O)Nc2cccc3ccccc23)C[C@H]1c1ccccc1	·	·	·	–	–	·
Cc1ccc(-n2nnnc2SCC(=O)NC(=O)Nc2ccc3c(c2)OCCO3)cc1	–	–	–	–	–	–
COc1cccc(CNc2nc(NCc3ccccc3)nc3ccsc23)c1	–	–	–	49	96	·
COc1ccc(C(=O)Nc2nc3ccc(OC)cc3s2)cc1	–	–	–	–	–	–
O=C(CNC(=O)c1ccc(Cl)cc1Cl)OCc1cn2cc(Br)ccc2n1	–	–	–	–	–	–
CS(=O)(=O)c1ccccc1-c1nc(-c2ccc([N+](=O)[O-])cc2)no1	–	–	–	–	–	–
Cc1ccc(NC(=O)c2ccc(Cl)c(N3C(=O)C=CC3=O)c2)cc1	–	55	–	66	56	–
CC1=C(C(=O)N(C(C)C)C(C)C)CC(CC(=O)NCCc2ccccn2)C(=O)N1Cc1ccc(F)cc1 (configuration not stated)	·	·	–	38	–	·
Cc1ccc(NC(=O)C2COc3ccccc3O2)cc1 (configuration not stated)	–	–	–	–	–	–
O=C(/C=C/c1ccc([N+](=O)[O-])cc1)Nc1cccc(S(=O)(=O)NC2=NCCCCC2)c1	–	–	–	–	49	–
Cc1ccc2c(c1)S(=O)(=O)N(C)C(c1ccccc1)=C2	–	–	–	–	53.3	–
SMILES	MC4R ag barr	MC4R antagonist	m5-HT2A agonist	TAAR1 agonist	TAAR1 antagonist	Beta2AR agonist
Cc1cc(NC(=O)COC(=O)c2cccc(OCc3ccccc3)c2)no1	8.5	–	–	–	–	–
CCOc1ncccc1C(=O)Nc1ncc(C)s1	–	–	–	–	–	–
O=C(CSc1ccc(-c2ccccc2)nn1)Nc1ccc2c(c1)OCCO2	–	–	–	–	–	–
CN1CCCCC(NC(=O)c2ccc(F)c(F)c2)C1=O (configuration not stated)	·	·	·	–	–	·
CCOc1ccc(C2C(C#N)=C(N)SC(N)=C2C#N)cc1OCC	–	–	–	–	–	–
COc1ccc(-c2cc(C(F)F)n3ncc(C(=O)N4CCc5ccccc54)c3n2)cc1	–	–	–	–	–	–
C#Cc1ccc([C@@H]2C=C(C(=O)NCc3ccccc3)O[C@H](OCc3ccc(CO)cc3)C2)cc1	–	–	–	–	51	–
O=C(N/N=C/c1cn(-c2ccccc2)nc1-c1cccs1)c1ccncc1	–	–	–	–	49.5	–
COCc1cc(C)nc2sc(C(=O)Nc3ccccc3F)c(N)c12	–	–	–	–	–	–
COc1cc(NC(=O)COc2ccc(-n3ccnc3)cc2)cc(OC)c1	–	–	–	–	–	–
Cc1ccc(S(=O)(=O)N2CC3(O)CN(C(=O)OC(C)C)N(C(=O)OC(C)C)CC3(OC(=O)NC3CCCC3)C2)cc1 (configuration not stated)	–	–	–	–	49	·
O=C(Cc1ccc(S(=O)(=O)N2CCOCC2)s1)Nc1cc(C(F)(F)F)cc(C(F)(F)F)c1	–	–	–	–	–	–
Cc1cccc2sc(N(CCCN(C)C)C(=O)c3nc4ccccc4s3)nc12	–	–	–	–	–	–
CCOC(=O)C1=C(C(=O)OCC)C2N(Cc3ccc(Br)cc3)c3ccccc3[C@@]23C[C@@H](C(=O)OC)N(S(=O)(=O)c2ccc(F)cc2)C3=N1 (some centres not stated)	·	·	·	–	–	·
N#CC(C#N)=C1C=C2C=C(N3CCCCCC3)CCC2CC1 (configuration not stated)	–	–	–	957	104	·
Cc1ccccc1CN1[C@@H](C)[C@H](c2ccccc2)Oc2cccc(N3CCCC3)c2S1(=O)=O	·	·	·	–	–	·
CC(=O)c1cc2c(cc1NC(=O)CSc1ncccn1)OCO2	–	–	–	–	–	·
COc1ccccc1N1CCN(S(=O)(=O)CCNC(=O)C23CC4CC(CC(C4)C2)C3)CC1	–	–	–	–	57.9	–
Cc1cccc2c(N=NC(=O)c3ccc(NS(=O)(=O)c4cccs4)cc3)c(O)[nH]c12	–	–	–	–	56	–
NS(=O)(=O)c1cccc(NC(=O)c2cc(=O)c3ccccc3o2)c1	–	–	–	–	–	–
CCc1ccc(N/C(N)=N/c2nc(CSc3ccccn3)cc(=O)[nH]2)cc1	–	–	–	–	55.2	–
CC(C)Nc1nc(NC(C)(C)C)nc(Oc2ccc(=O)n(C)n2)n1	–	–	–	39.5	–	–
COCCN(CC(=O)Nc1cccc(C)c1C)C(=O)c1cc(-c2cccs2)nn1-c1ccccc1	–	–	–	–	51	–
Cc1ccc(-c2c3c(nc4sc(C(N)=O)c(N)c24)CCC3)cc1	–	–	–	–	–	–
CCCCNC(=O)C(NC(=O)c1ccc2c(c1)OCO2)C(=O)c1ccccc1 (configuration not stated)	·	·	–	–	–	·

Assay outcomes deposited in PubChem BioAssay by several laboratories.
